Assay results published in ChEMBL document CHEMBL4715825, “Synthesis and biological evaluations of marine oxohexadecenoic acids: PPARα/γ dual agonism and anti-diabetic target gene effects” (Eur J Med Chem, 2018).
Active and inactive are the calls of the source. The rule behind the calls is not given here.

How the values were obtained:
[1] = biological target: T1, Peroxisome proliferator-activated receptor alpha (Homo sapiens) (UniProt Q07869); test: Agonist activity at human PPARalpha in human HuH-7 cells assessed as increase in ACOX1 gene expression at 50 uM incubated for 24 hrs by SYBR-green based qPCR analysis; type: cell-based
T1 sequence (whole entry): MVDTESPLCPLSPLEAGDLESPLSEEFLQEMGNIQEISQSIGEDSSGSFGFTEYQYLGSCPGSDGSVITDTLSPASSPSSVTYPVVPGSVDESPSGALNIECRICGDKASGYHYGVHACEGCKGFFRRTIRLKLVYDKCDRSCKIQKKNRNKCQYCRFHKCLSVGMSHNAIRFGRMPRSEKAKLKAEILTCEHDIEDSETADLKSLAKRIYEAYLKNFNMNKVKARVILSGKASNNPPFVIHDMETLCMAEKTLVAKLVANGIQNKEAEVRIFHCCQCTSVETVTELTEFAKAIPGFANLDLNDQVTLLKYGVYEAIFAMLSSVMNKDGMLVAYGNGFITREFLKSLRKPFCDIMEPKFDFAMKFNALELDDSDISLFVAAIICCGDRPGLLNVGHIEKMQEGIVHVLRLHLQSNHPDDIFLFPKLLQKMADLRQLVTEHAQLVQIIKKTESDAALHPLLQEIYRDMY
Method in brief: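 Cells were seeded at 2×10^5 per well and treated 24 h later with compound in DMSO (final 0.1%). The next day, cells were washed and scraped into RLT buffer. RNA was isolated, and target gene mRNA was quantified by SYBR-green qPCR with specific primers.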

[2] = biological target: T2, Oxysterols receptor LXR-alpha (Homo sapiens) (UniProt Q13133); test: Agonist activity at recombinant human LXRalpha LBD (164 to 447 residues) expressed in African green monkey COS-1 cells at 25 to 50 uM incubated for 18 hrs by luciferase reporter gene assay; type: cell-based; conditions: dose 25-50 µM
T2 sequence (whole entry): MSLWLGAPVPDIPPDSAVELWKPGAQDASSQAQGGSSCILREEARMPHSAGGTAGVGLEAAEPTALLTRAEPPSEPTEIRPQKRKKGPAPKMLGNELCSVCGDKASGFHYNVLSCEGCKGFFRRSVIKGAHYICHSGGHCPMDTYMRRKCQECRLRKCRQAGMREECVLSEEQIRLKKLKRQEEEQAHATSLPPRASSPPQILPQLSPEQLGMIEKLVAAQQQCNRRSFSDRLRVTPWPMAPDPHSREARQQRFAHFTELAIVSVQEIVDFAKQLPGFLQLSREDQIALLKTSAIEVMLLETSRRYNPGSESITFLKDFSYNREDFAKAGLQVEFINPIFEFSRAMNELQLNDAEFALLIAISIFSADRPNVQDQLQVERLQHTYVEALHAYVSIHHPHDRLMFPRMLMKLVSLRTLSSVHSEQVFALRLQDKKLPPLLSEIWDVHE
Method in brief: (§1)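 Transient Gal4 one-hybrid assay in COS-1 cells (7×10^4 per well), transfected 24 h after seeding. Plasmids were Gal4-DBD fused to the human nuclear receptor LBD, a 5×UAS-SV40 luciferase reporter and pRL-CMV Renilla control. Ligand in DMSO (final 0.1%) was added 5 h post-transfection. Dual-luciferase activity was read after 18 h, expressed as RLU, from three biological replicates in quadruplicate.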

[3] = biological target: T3, Retinoic acid receptor RXR-alpha (Homo sapiens) (UniProt P19793); test: Agonist activity at recombinant human RXRalpha LBD (202 to 462 residues) expressed in African green monkey COS-1 cells at 25 to 50 uM incubated for 18 hrs by luciferase reporter gene assay; type: cell-based; conditions: dose 25-50 µM; method in brief: as §1
T3 sequence (whole entry): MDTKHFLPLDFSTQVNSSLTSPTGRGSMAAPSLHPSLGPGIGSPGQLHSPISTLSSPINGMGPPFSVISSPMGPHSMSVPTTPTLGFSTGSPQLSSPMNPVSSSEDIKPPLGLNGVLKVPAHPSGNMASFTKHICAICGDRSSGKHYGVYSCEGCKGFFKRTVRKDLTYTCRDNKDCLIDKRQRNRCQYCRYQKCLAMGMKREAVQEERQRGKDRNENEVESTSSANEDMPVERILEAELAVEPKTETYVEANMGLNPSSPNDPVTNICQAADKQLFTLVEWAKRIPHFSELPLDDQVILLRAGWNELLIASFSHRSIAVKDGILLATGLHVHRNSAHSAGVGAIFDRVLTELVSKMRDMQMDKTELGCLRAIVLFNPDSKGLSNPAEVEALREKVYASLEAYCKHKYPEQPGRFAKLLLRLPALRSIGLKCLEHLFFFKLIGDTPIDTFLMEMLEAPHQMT

[4] = system: SGBS; test: Induction of adipogenesis in 8 day differentiated human SGBS cells assessed as increase in adipocyte-like multilocular morphology cells at 25 uM measured upto 12 days by oil-O-red staining based inverted microscopic analysis; type: functional, cell-based; conditions: time day <=12
Method in brief: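 SGBS cells were differentiated in Quickdiff for 4 days, supplemented with 25 µM oxo-fatty acid or 2 µM rosiglitazone, then in 3FC to day 8. Controls were DMSO (0.025%) or BSA (4.2 µM). Cells were fixed in 4% paraformaldehyde for 15 min and stained 15 min with Oil Red O for neutral lipids. They were imaged by inverted microscope at 10× and 40×. Three biological replicates were run in duplicate.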

[5] = biological target: T4, Peroxisome proliferator-activated receptor gamma (Homo sapiens) (UniProt P37231); test: Agonist activity at recombinant human PPARgamma LBD (205 to 505 residues) expressed in African green monkey COS-1 cells at 25 to 50 uM incubated for 18 hrs by luciferase reporter gene assay; type: cell-based; conditions: filed as agonist, dose 25-50 µM; method in brief: as §1
T4 sequence (whole entry): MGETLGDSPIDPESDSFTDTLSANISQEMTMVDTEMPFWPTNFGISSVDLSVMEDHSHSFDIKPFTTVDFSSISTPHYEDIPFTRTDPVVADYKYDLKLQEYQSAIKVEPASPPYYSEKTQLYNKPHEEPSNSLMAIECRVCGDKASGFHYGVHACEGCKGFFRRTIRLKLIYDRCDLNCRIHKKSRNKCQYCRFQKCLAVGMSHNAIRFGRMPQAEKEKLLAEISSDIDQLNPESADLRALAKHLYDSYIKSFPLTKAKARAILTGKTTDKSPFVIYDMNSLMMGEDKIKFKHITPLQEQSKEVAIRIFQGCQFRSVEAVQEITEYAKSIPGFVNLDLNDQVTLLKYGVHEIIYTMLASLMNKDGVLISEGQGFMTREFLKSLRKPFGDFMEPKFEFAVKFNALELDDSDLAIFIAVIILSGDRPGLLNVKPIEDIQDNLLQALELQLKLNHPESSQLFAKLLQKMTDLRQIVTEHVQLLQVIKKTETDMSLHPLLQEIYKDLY

[6] = system: SGBS; test: Effect on diabetic complication pathway in 8 day differentiated human SGBS cells assessed as downregulation of AGE-RAGE signalling genes at 25 uM incubated for 8 days by Illumina sequencing method; type: functional, cell-based
Method in brief: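 SGBS cells were differentiated 4 days in Quickdiff supplemented with compound:BSA or rosiglitazone, then 4 days in 3FC. Total RNA was extracted, and strand-specific TruSeq libraries were sequenced on NextSeq 500 (2×75 bp paired-end). Reads were aligned to hg19 with Tophat/Bowtie and counted as RPKM by Cufflinks. Values are log2 fold over day 0 cells, grouped into KEGG gene sets (n = 2-4).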

Activity [1]	Activity [2]	Activity [3]	Activity [5]	SMILES	Activity [4]	Activity [6]
inactive	inactive	inactive	Active	CCCCCCCC(=O)/C=C/CCCCCC(=O)O	Active	Active
inactive	inactive	inactive	Active	CCCCC/C=C/C(=O)CCCCCCCC(=O)O	Active	Active
